ChEMBL document CHEMBL4680175, “Sulfonamide-based ring-fused analogues for CAN508 as novel carbonic anhydrase inhibitors endowed with antitumor activity: Design, synthesis, and in vitro biological evaluation” (Eur J Med Chem, 2020)
The source made the active and inactive calls. The rule behind the calls is not given here.

Columns and labels:
[1] = tested on: Malme-3M; assay: Antitumor activity against human MALME-3M cells assessed as cell growth inhibition at 10 uM incubated for 48 hrs by sulforhodamine B assay; assay type: functional; conditions: read-out: GI
Outline: (§1)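 NCI Drug Evaluation Branch protocol: primary single-dose screen at 10 μM across a 57-line human cancer panel. Drug exposure is 48 h. Cell growth and viability are read by sulforhodamine B assay. Data are given as a mean graph of percent growth of treated cells and reported as percentage growth inhibition (GI%).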

[2] = tested on: KM12; assay: Antitumor activity against human KM12 cells assessed as cell growth inhibition at 10 uM incubated for 48 hrs by sulforhodamine B assay; assay type: functional; conditions: read-out: GI; outline: as §1
[3] = biological target: Cyclin-dependent kinase 2/cyclin E1 (Homo sapiens, UniProt P24941); assay: Inhibition of CDK2/cyclin E (unknown origin) expressed in baculovirus infected Sf21 insect cells using histone H1 as substrate in presence of [gamma33P]ATP
[4] = tested on: HOP-62; assay: Antitumor activity against human HOP62 cells assessed as cell growth inhibition at 10 uM incubated for 48 hrs by sulforhodamine B assay; assay type: functional; conditions: read-out: GI; outline: as §1
[5] = tested on: SN12C; assay: Antitumor activity against human SN12C cells assessed as cell growth inhibition at 10 uM incubated for 48 hrs by sulforhodamine B assay; assay type: functional; conditions: read-out: GI; outline: as §1
[6] = tested on: HCT-116; assay: Antitumor activity against human HCT116 cells assessed as cell growth inhibition at 10 uM incubated for 48 hrs by sulforhodamine B assay; assay type: functional; conditions: read-out: GI; outline: as §1
[7] = tested on: U-251; assay: Antitumor activity against human U251 cells assessed as cell growth inhibition at 10 uM incubated for 48 hrs by sulforhodamine B assay; assay type: functional; conditions: read-out: GI
Outline: (§2)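 NCI one-dose screen: 57-cell-line panel exposed at 10 μM for 48 h, Drug Evaluation Branch protocol. Growth and viability read by sulforhodamine B; data given as percent growth inhibition from the mean-graph of percent growth of treated cells.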

[8] = tested on: OVCAR-8; assay: Antitumor activity against human OVCAR-8 cells assessed as cell growth inhibition at 10 uM incubated for 48 hrs by sulforhodamine B assay; assay type: functional; conditions: read-out: GI; outline: as §1
[9] = tested on: NCI/ADR-RES; assay: Antitumor activity against human NCI/ADR-RES cells assessed as cell growth inhibition at 10 uM incubated for 48 hrs by sulforhodamine B assay; assay type: functional, cell-based; outline: as §1
[10] = tested on: IGROV-1; assay: Antitumor activity against human IGROV1 cells assessed as cell growth inhibition at 10 uM incubated for 48 hrs by sulforhodamine B assay; assay type: functional; conditions: read-out: GI; outline: as §1
[11] = tested on: CAKI-1; assay: Antitumor activity against human CAKI-1 cells assessed as cell growth inhibition at 10 uM incubated for 48 hrs by sulforhodamine B assay; assay type: functional; conditions: read-out: GI; outline: as §1
[12] = tested on: SF-268; assay: Antitumor activity against human SF268 cells assessed as cell growth inhibition at 10 uM incubated for 48 hrs by sulforhodamine B assay; assay type: functional; conditions: read-out: GI; outline: as §1
[13] = tested on: NCI-H522; assay: Antitumor activity against human NCI-H522 cells assessed as cell growth inhibition at 10 uM incubated for 48 hrs by sulforhodamine B assay; assay type: functional; conditions: read-out: GI; outline: as §1
[14] = biological target: Carbonic anhydrase 12 (Homo sapiens, UniProt O43570); assay: Inhibition of recombinant human carbonic anhydrase 12 preincubated with enzyme for 15 mins by phenol red dye based stopped flow CO2 hydrase assay
[15] = tested on: CCRF-CEM; assay: Antitumor activity against human CCRF-CEM cells assessed as cell growth inhibition at 10 uM incubated for 48 hrs by sulforhodamine B assay; assay type: functional; conditions: read-out: GI; outline: as §1
[16] = tested on: SNB-75; assay: Antitumor activity against human SNB-75 cells assessed as cell growth inhibition at 10 uM incubated for 48 hrs by sulforhodamine B assay; assay type: functional; conditions: read-out: GI; outline: as §2
[17] = tested on: MOLT-4; assay: Antitumor activity against human MOLT4 cells assessed as cell growth inhibition at 10 uM incubated for 48 hrs by sulforhodamine B assay; assay type: functional; conditions: read-out: GI; outline: as §1
[18] = tested on: SK-MEL-5; assay: Antitumor activity against human SK-MEL-5 cells assessed as cell growth inhibition at 10 uM incubated for 48 hrs by sulforhodamine B assay; assay type: functional; conditions: read-out: GI; outline: as §1
[19] = tested on: RPMI-8226; assay: Antitumor activity against human RPMI8226 cells assessed as cell growth inhibition at 10 uM incubated for 48 hrs by sulforhodamine B assay; assay type: functional; conditions: read-out: GI; outline: as §1
[20] = tested on: NCI-H460; assay: Antitumor activity against human NCI-H460 cells assessed as cell growth inhibition at 10 uM incubated for 48 hrs by sulforhodamine B assay; assay type: functional; conditions: read-out: GI; outline: as §1
[21] = tested on: Hs-578T; assay: Antitumor activity against human HS 578T cells assessed as cell growth inhibition at 10 uM incubated for 48 hrs by sulforhodamine B assay; assay type: functional; conditions: read-out: GI; outline: as §1
[22] = tested on: MDA-MB-468; assay: Antitumor activity against human MDA-MB-468 cells assessed as cell growth inhibition at 10 uM incubated for 48 hrs by sulforhodamine B assay; assay type: functional; conditions: read-out: GI; outline: as §1
[23] = tested on: T47D; assay: Antitumor activity against human T-47D cells assessed as cell growth inhibition at 10 uM incubated for 48 hrs by sulforhodamine B assay; assay type: functional; conditions: read-out: GI; outline: as §2
[24] = tested on: RXF 393; assay: Antitumor activity against human RXF 393 cells assessed as cell growth inhibition at 10 uM incubated for 48 hrs by sulforhodamine B assay; assay type: functional; conditions: read-out: GI; outline: as §1
[25] = tested on: HOP-92; assay: Antitumor activity against human HOP92 cells assessed as cell growth inhibition at 10 uM incubated for 48 hrs by sulforhodamine B assay; assay type: functional; conditions: read-out: GI; outline: as §1
[26] = tested on: K562; assay: Antitumor activity against human K562 cells assessed as cell growth inhibition at 10 uM incubated for 48 hrs by sulforhodamine B assay; assay type: functional; conditions: read-out: GI; outline: as §1
[27] = tested on: DU-145; assay: Antitumor activity against human DU-145 cells assessed as cell growth inhibition at 10 uM incubated for 48 hrs by sulforhodamine B assay; assay type: functional; conditions: read-out: GI; outline: as §1
[28] = tested on: NCI-H226; assay: Antitumor activity against human NCI-H226 assessed as cell growth inhibition at 10 uM incubated for 48 hrs by sulforhodamine B assay; assay type: functional; conditions: read-out: GI; outline: as §1
[29] = tested on: BT-549; assay: Antitumor activity against human BT-549 cells assessed as cell growth inhibition at 10 uM incubated for 48 hrs by sulforhodamine B assay; assay type: functional; conditions: read-out: GI; outline: as §1
[30] = biological target: Carbonic anhydrase 2 (Homo sapiens, UniProt P00918); assay: Inhibition of recombinant human carbonic anhydrase 2 preincubated with enzyme for 15 mins by phenol red dye based stopped flow CO2 hydrase assay
[31] = tested on: SF-539; assay: Antitumor activity against human SF539 cells assessed as cell growth inhibition at 10 uM incubated for 48 hrs by sulforhodamine B assay; assay type: functional; conditions: read-out: GI; outline: as §1
[32] = tested on: UO-31; assay: Antitumor activity against human UO-31 cells assessed as cell growth inhibition at 10 uM incubated for 48 hrs by sulforhodamine B assay; assay type: functional; conditions: read-out: GI; outline: as §2
[33] = biological target: Carbonic anhydrase 9 (Homo sapiens, UniProt Q16790); assay: Inhibition of recombinant human carbonic anhydrase 9 preincubated with enzyme for 15 mins by phenol red dye based stopped flow CO2 hydrase assay
[34] = tested on: NCI-H322M; assay: Antitumor activity against human NCI-H322M cells assessed as cell growth inhibition at 10 uM incubated for 48 hrs by sulforhodamine B assay; assay type: functional; conditions: read-out: GI; outline: as §1
[35] = tested on: MDA-MB-231; assay: Antitumor activity against human MDA-MB-231/ATCC cells assessed as cell growth inhibition at 10 uM incubated for 48 hrs by sulforhodamine B assay; assay type: functional; conditions: read-out: GI; outline: as §1
[36] = tested on: OVCAR-3; assay: Antitumor activity against human OVCAR-3 cells assessed as cell growth inhibition at 10 uM incubated for 48 hrs by sulforhodamine B assay; assay type: functional; conditions: read-out: GI; outline: as §1
[37] = tested on: SK-MEL-2; assay: Antitumor activity against human SK-MEL-2 cells assessed as cell growth inhibition at 10 uM incubated for 48 hrs by sulforhodamine B assay; assay type: functional; conditions: read-out: GI; outline: as §1
[38] = tested on: LOX IMVI; assay: Antitumor activity against human LOX IMVI cells assessed as cell growth inhibition at 10 uM incubated for 48 hrs by sulforhodamine B assay; assay type: functional; conditions: read-out: GI; outline: as §1

Chain of Carbonic anhydrase 12 (O43570 whole entry): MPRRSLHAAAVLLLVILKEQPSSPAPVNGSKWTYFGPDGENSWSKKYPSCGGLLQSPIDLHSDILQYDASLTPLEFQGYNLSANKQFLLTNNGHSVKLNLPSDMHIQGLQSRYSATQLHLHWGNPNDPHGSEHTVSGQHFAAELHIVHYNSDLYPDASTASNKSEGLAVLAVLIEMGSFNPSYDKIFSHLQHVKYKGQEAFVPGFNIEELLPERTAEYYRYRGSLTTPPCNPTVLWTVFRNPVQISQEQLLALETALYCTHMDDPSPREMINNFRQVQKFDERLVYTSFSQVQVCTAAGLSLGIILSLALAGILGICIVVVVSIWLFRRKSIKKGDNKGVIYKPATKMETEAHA

Cc1ccc(-c2cn3nc(N)c(/N=N/c4ccc(S(N)(=O)=O)cc4)c3[nH]2)cc1 gave an inhibition of growth at 10 µM [1] of 63%, an inhibition of growth at 10 µM [2] of 46% and an IC50 [3] of 20.3 µM. It also gave an inhibition of growth at 10 µM [4] of 39%, an inhibition of growth at 10 µM [5] of 63% and an inhibition of growth at 10 µM [6] of 62%. For the same compound, the inhibition of growth at 10 µM [7] was 44%, the inhibition of growth at 10 µM [8] was 47% and the Activity [9] was “inactive”. It also gave an inhibition of growth at 10 µM [10] of 80%, an inhibition of growth at 10 µM [11] of 86% and an inhibition of growth at 10 µM [12] of 49%. It also gave an inhibition of growth at 10 µM [13] of 57%, a Ki [14] of 0.0277 µM and an inhibition of growth at 10 µM [15] of 54%. For the same compound, the inhibition of growth at 10 µM [16] was 66%, the inhibition of growth at 10 µM [17] was 55% and the inhibition of growth at 10 µM [18] was 51%. For the same compound, the inhibition of growth at 10 µM [19] was 60%, the inhibition of growth at 10 µM [20] was 67% and the inhibition of growth at 10 µM [21] was 64%. It also gave an inhibition of growth at 10 µM [22] of 48%, an inhibition of growth at 10 µM [23] of 39% and an inhibition of growth at 10 µM [24] of 56%. The inhibition of growth at 10 µM [25] was 35%, the inhibition of growth at 10 µM [26] was 48% and the inhibition of growth at 10 µM [27] was 52%. The inhibition of growth at 10 µM [28] was 27%, the inhibition of growth at 10 µM [29] was 33% and the Ki [30] was 0.0997 µM. The inhibition of growth at 10 µM [31] was 56%, the inhibition of growth at 10 µM [32] was 77% and the Ki [33] was 0.0094 µM. The inhibition of growth at 10 µM [34] was 69%, the inhibition of growth at 10 µM [35] was 42% and the inhibition of growth at 10 µM [36] was 36%. It also gave an inhibition of growth at 10 µM [37] of 57% and an inhibition of growth at 10 µM [38] of 70%.
